# Screening data (PubChem)
# PRMT1 inh = blocks human protein arginine methyltransferase 1; Q99873; recombinant PRMT1, activity-based probe fluorescence polarization; inhibition, % at 2.79 µM; hit rate 1.3% among 370,000; AID 652257;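 active means inhibition above about 21% made by adding two undisclosed values, limit read from the data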
# Target sequence (Q99873 whole entry, looked up): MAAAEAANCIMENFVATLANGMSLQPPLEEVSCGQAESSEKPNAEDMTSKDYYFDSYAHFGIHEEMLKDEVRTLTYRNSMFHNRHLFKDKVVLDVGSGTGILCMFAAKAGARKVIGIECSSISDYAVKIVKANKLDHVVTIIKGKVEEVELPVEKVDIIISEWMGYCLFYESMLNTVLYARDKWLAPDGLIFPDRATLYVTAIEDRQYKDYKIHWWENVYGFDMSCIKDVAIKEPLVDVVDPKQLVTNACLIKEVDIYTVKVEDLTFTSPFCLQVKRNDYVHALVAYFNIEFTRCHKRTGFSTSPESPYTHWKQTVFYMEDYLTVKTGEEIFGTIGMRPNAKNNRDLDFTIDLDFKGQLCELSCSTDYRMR
# SIAE inh = inhibitors of human sialic acid acetylesterase SIAE; Q9HAT2; SIAE FP-Rh probe binding, fluorescence polarization; inhibition, % at 9.66 µM; hit rate 0.69% among 370,000;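 active means inhibition above a cutoff: mean of compounds within the control limits plus 3 SD of those, cut at about 17% in these data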;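 further: 0% = plate median of compound wells and 100% = probe without SIAE protein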
# rCAG RNA binder = r(CAG) repeat RNA binding. inhibition, % at 3 µM. TO-PRO-1 dye displacement fluorescence. hit rate 1.3% among 370,000. AID 651821;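 active means inhibition above the plate cutoff, the mean of all test compounds on that plate plus 3 SD, cut at about 35% in these data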;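 further: 0% = DMSO alone and 100% = 100 µM mitoxantrone as full dye displacement; higher means more dye released from RNA so lower well fluorescence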
# mABHD4 FP = ABHD4 (mouse) inhibition, primary FP screen. Q8VD66. purified mABHD4, FP-Rh probe fluorescence polarization. inhibition, % at 8.92 µM. hit rate 0.54% among 370,000;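 active means inhibition exceeding the mean over every tested compound plus 3 SD, cut at about 30% in these data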;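 further: 0% = plate median of compound wells and 100% = S159A mutant with DMSO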
# Target sequence (Q8VD66 whole entry, looked up): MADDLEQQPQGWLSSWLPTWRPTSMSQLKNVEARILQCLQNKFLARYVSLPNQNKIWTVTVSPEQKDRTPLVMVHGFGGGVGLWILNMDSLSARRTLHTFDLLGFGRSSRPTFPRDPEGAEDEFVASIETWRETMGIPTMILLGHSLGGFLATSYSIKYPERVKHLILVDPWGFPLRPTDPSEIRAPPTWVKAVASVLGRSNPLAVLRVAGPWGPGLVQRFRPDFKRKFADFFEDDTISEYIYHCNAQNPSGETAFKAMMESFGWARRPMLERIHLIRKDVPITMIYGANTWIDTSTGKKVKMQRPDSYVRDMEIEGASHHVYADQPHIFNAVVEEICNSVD
#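 Material: mouse ABHD4 enzyme, wild type; Benchmarks: S159A mutant high control, sample median low control; Buffer or medium: HEPES pH 7.0, NaCl, Pluronic buffer; Signal: fluorescence polarization; Read-out: percent inhibition of probe binding, normalized to plate controls; Timing: pre-incubation 45 min, probe exposure 60 min, at 25 °C; Dosing: 8.92 µM, single dose.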
# TCR-CD3 inh = inhibitors of human TCR-CD3 interaction | TAMRA-labeled TCR probe fluorescence, biochemical | inhibition, % at 9.4 µM | hit rate 0.37% among 360,000 | AID 651800; in the data active means inhibition above about 19%;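 further: recombinant mutant TCR 2C K166C tagged with TAMRA read by polarization; 0% = receptor in buffer alone and 100% = receptor with positive control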
# SIAE inh conf = confirmation of human SIAE inhibitors | shares compounds with SIAE inh | SIAE FP-Rh activity-based probe, fluorescence polarization | inhibition, % at 9.66 µM | hit rate 13% among 2,300 | AID 1117263;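 active means mean inhibition of the replicates above the hit cutoff set in the primary screen, cut at about 17% in these data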;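 further: 0% = SIAE with DMSO and probe and 100% = probe without SIAE; inhibitors lower polarization as more probe stays unbound to SIAE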
# The depositor's hits bear a star; x = no result given; + = active, no number. A selection: hits, their analogues and other compounds. The true share with any hit is near 3.3%.
SMILES,PRMT1 inh,SIAE inh,rCAG RNA binder,mABHD4 FP,TCR-CD3 inh,SIAE inh conf
Cn1cccc1-c1cc(C(=O)N/N=C/c2cc(Br)ccc2O)[nH]n1,-0.4,23.8*,25.3,2.2,-1.9,-6.0
CCN1CCN(C(=O)c2ccc(N3CC4CC(C3)c3cccc(=O)n3C4)c(NC(=O)c3cc(OC)cc(OC)c3)c2)CC1 (stereo unspecified),1.7,26.5*,-4.5,6.6,0.0,3.6
COc1ccc(S(=O)(=O)N2CCCC2)cc1C(=O)O,0.2,18.2*,1.6,0.0,2.1,0.0
O=C(Cc1ccccc1)NC1CCCCN(Cc2ccc(Cl)cc2)C1=O (stereo unspecified),-1.7,-23.0,1.8,-3.8,x,x
COC(=O)c1ccc(S(=O)(=O)N2CCC(NC(=O)COc3ccc(F)cc3)CC2)cc1,-0.9,-1.1,-0.1,-2.6,x,x
O=C(Nc1ccc(F)cc1)OCc1cn(Cc2cccc(Cl)c2)nn1,1.7,-7.0,-0.2,-4.3,x,x
Cc1ccccc1CS(=O)(=O)Cc1ccc(C(=O)Nc2cccc(C)c2C)o1,-6.5,-4.7,4.6,-0.6,x,x
CC(=O)c1cc(-c2ccc(Cl)c(C(F)(F)F)c2)c(=O)n2c1CCC2,2.2,0.5,-0.9,-2.8,x,x
O=C(O)c1ccc(Cn2cnc3scc(-c4ccccc4)c3c2=O)cc1,2.2,-2.4,7.3,-4.1,-1.2,x
O=C(NCCCN1CCCC1=O)c1ccc2c(c1)NC(=O)c1ccccc1S2,6.2,-6.9,0.4,-7.7,-13.5,x
COc1ccc(NC(=O)CSc2nnc3ccc(-c4cccnc4)nn23)cc1OC,-0.7,20.8*,-11.4,-3.4,3.1,4.1
CCN(CC)c1ccc(NC(=O)c2ccc3c(c2)OCO3)c(C)c1,-4.8,19.9*,1.8,3.2,2.0,-4.7
CCc1cccc(C)c1NC(=O)COC(=O)c1cc([N+](=O)[O-])ccc1N1CCOCC1,-3.2,18.8*,-2.1,4.6,0.9,0.2
Cc1ccccc1CC(=O)Nc1nnc(-c2cccnc2)s1,-3.4,10.5,0.6,7.4,x,x
CCCC[C@H]1C2CC(OC(=O)Nc3ccccc3)C(C2)[C@H]2CCCCN21 (stereo partly specified),0.8,0.8,0.4,-5.1,x,x
C=CCN1[C@@H](C)COc2cc(N3CCSCC3)ccc2S1(=O)=O,3.1,-5.5,-0.1,-5.5,x,x
COCCNc1nc(NCCOc2ccccc2)c2sc(-c3ccccc3)cc2n1,-0.8,22.0*,4.8,22.4,-1.5,21.2*
CN(C)c1ccc(/C=N/N2C(=S)SC(C)(C)C2N(O)C(=O)Nc2ccc([N+](=O)[O-])cc2)cc1 (stereo unspecified),1.1,21.2*,8.3,4.3,-0.4,14.1
N#Cc1ccc(NC(=O)Nc2ccc(Cl)cc2)cc1,1.5,-45.5,10.4,-37.5,-1.9,x
S=c1[nH]c(-c2ccccc2)cn1/N=C/c1ccccc1Br,11.4,-6.4,9.6,4.8,-4.1,x
O=C(NCc1ccccc1)c1cnc(Cc2c[nH]c3ccccc23)c(I)c1,4.3,4.5,20.6,0.5,3.2,x
CC1=NN(c2ccc(C(=O)O)c(N)c2)C(=O)C1,9.9,17.6*,1.5,18.4,0.4,3.1
O=C1[C@@H]2CSCCS(=O)(=O)N2C(=O)N1C1CCCCC1,-3.0,2.5,1.9,0.5,1.3,x
Cn1c(Cc2cccs2)nnc1SCC(=O)Nc1ccc2cn[nH]c2c1,-1.4,0.8,5.7,-3.8,x,x
COc1ccc(/C=N/Nc2nc3ccccc3[nH]2)c(OC)c1OC,-2.0,21.1*,-3.1,7.9,-0.1,4.4
SMILES,PRMT1 inh,SIAE inh,rCAG RNA binder,mABHD4 FP,TCR-CD3 inh,SIAE inh conf
Cc1[nH]nc2c1C(c1ccc(-c3ccc(Cl)cc3)o1)C(C#N)=C(N)O2 (stereo unspecified),2.7,18.0*,7.0,3.6,2.6,-3.3
COc1ccc(CNc2ncc(-c3ccc(F)cc3)n2C)c2ccccc12,-3.7,17.8*,5.2,15.4,3.5,8.3
CCOC(=O)c1sc(NC(=O)Nc2cccc(Cl)c2)cc1C,3.4,18.0*,32.4,-4.0,0.8,-5.9
CCc1cc(/C(Cc2ccc3ccccc3n2)=N\O)c(O)cc1O,0.4,61.2*,5.2,2.0,5.7,39.9*
CC(C)NC(=O)Cn1c(SCC(=O)N2CCCc3ccccc32)nc2ccccc21,0.9,18.0*,-6.8,4.5,5.0,0.2
COc1ccc(-c2cn(-c3ccccc3)nc2CO)cc1,0.5,-4.7,-3.3,-0.2,6.9,x
CC(C)C(=O)Nc1cccc(C(=O)Nc2nnc(C(C)C)s2)c1,0.9,-2.0,-3.0,0.4,-6.2,x
O=C(CSc1nc(=O)n(CCCN2CCOCC2)c2c1CCC2)Nc1ccc([N+](=O)[O-])cc1,-1.6,17.7*,-5.7,6.4,-4.8,1.2
C[C@H]1[C@@H](N(C)CC2CCCCC2)CC[C@@]23CCCN2C(=O)CCC[C@@H]13,0.4,3.8,x,-1.1,x,x
COc1ccc(CNC(=O)CCNC(=O)N2CC(=O)Nc3ccccc32)cc1,0.9,+,-0.1,-2.1,-3.8,4.3
CCCCNc1c(-c2cccc(-c3ccc(OC)cc3)c2)nc2cc(C)ccn12,6.2,21.8*,1.2,28.8,-0.1,14.9
COC(=O)C1CCN(C(=O)COC(=O)CNC(=O)c2ccc(Cl)cc2Cl)CC1,-3.1,19.6*,3.4,1.8,-5.2,-3.9
COc1cccc(C(=O)C2CCCN(Cc3cn(CC(N)=O)c4ccccc34)C2)c1 (stereo unspecified),-4.7,18.6*,-5.3,-4.8,-3.3,0.2
O=C1CCC[C@H]2C[C@H](NCc3ccc(Br)cc3)CC[C@]23CCCN13,-0.8,-2.9,x,-1.1,x,x
COc1ccc(CN2C(=O)CN(S(C)(=O)=O)CC2(C)C(=O)NC(C)C)cc1OC (stereo unspecified),1.6,-2.7,0.0,-1.2,-1.8,x
FC(F)(F)c1ccc(C2Nc3cccc4cccc(c34)N2)cc1,6.0,4.1,17.4,3.7,-0.8,x
CN(C)S(=O)(=O)c1ccc(C(=O)N2CCN(S(=O)(=O)c3ccc4c(c3)OCCO4)CC2)cc1,-0.7,19.8*,3.7,-1.1,4.0,1.2
CN(Cc1ccccc1C#N)S(=O)(=O)c1cccs1,-2.2,-4.8,3.5,0.2,-4.2,x
N#C/C(=C/c1cn(-c2ccccc2)nc1-c1cccc(S(=O)(=O)N2CCCC2)c1)C(=O)NCc1ccco1,5.6,-20.4,24.0,-11.9,1.1,x
FC(F)(F)c1ccc2c(c1)N1CCCC1CN2 (stereo unspecified),2.2,14.7,11.6,15.9,-3.8,x
O=C1/C(=C\c2ccco2)SC(=S)N1c1ccccc1,14.3,24.8*,26.8,18.4,1.5,3.9
CN(C)NC(=S)NC(=O)C12CC3CC(CC(C3)C1)C2,0.0,-0.1,2.6,-5.5,4.8,x
COc1ccc(CC(=O)Nc2sc3c(c2C(N)=O)CCCC3)cc1,-2.7,4.0,3.6,-0.6,0.2,x
